According to PMC4015637 (Anticancer research, 2014):
Like-named read-outs stand apart in the source and are kept apart here.

Tests used:
mice or rats = settings: cited from earlier work
male C57/BL6 mice = test: In vivo toxicity study; settings: for calcification in organs / histopathological analysis of the major organs (liver, heart, kidney) / toxicity in vivo (clinical pathology chemistry profile, complete blood count): 60 μg/kg i.p., three weeks
[1] = In vitro metabolic stability in rat liver microsomes; type: in vitro ADME; settings: 0.5 μM compound, 1 mg/ml microsomal protein, NADPH, 37°C, n=3, mean±S.D.
Summary of the method: (§1)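 Pooled liver microsomes (1 mg/ml protein) with 0.5 μM test compound, added from acetonitrile stock, in 0.2 M phosphate pH 7.4 with NADPH-regenerating system (1.3 mM NADP+, 3.3 mM glucose-6-phosphate, 0.4 U/ml G6P dehydrogenase), shaken at 37°C. Samples at 5–120 min quenched in acetonitrile with deuterated internal standard, centrifuged, and analysed by LC-MS/MS for % remaining. Half-life reported; n=3, mean±S.D.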

[2] = In vitro metabolic stability in human liver microsomes; type: in vitro ADME; settings: 0.5 μM compound, 1 mg/ml microsomal protein, NADPH, 37°C, n=3, mean±S.D.
Summary of the method: as §1

[3] = In vitro metabolic stability in monkey liver microsomes; type: in vitro ADME; settings: 0.5 μM compound, 1 mg/ml microsomal protein, NADPH, 37°C, n=3, mean±S.D.
Summary of the method: as §1

[4] = In vitro metabolic stability in dog liver microsomes; type: in vitro ADME; settings: 0.5 μM compound, 1 mg/ml microsomal protein, NADPH, 37°C, n=3, mean±S.D.
Summary of the method: as §1

[5] = In vitro metabolic stability in mouse liver microsomes; type: in vitro ADME; settings: 0.5 μM compound, 1 mg/ml microsomal protein, NADPH, 37°C, n=3, mean±S.D.
Summary of the method: as §1

[6] = type: in vitro ADME, human, rat, mouse, monkey, dog
human CYP11A1 = target: T1, human CYP11A1 (Homo sapiens, UniProt P05108); test: Metabolism by purified recombinant CYP11A1 in reconstituted system; type: in vitro ADME; settings: 50 μM substrate in 0.45% cyclodextrin, 1 μM human CYP11A1, 1 h incubation
T1 sequence (P05108 40-521): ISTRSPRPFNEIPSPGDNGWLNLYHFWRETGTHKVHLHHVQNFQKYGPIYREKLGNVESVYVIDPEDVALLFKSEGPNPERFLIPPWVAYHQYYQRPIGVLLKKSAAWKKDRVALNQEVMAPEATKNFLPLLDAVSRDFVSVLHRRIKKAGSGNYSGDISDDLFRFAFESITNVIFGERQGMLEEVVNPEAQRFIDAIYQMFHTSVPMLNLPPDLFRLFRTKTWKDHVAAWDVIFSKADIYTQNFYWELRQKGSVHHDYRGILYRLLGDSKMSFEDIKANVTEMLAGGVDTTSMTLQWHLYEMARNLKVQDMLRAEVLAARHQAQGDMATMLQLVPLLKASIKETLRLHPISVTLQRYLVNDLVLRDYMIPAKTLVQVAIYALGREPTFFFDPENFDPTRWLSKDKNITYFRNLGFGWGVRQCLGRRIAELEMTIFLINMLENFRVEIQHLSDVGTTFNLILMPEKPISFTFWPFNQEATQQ
Summary of the method: (§2)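 Reconstituted system: adrenodoxin (15 μM), adrenodoxin reductase (4 μM), purified recombinant human CYP11A1 or CYP27A1 (1 μM). Substrate at 50 μM final, solubilised in 0.45% 2-hydroxypropyl-β-cyclodextrin. Incubation 1 h, extended for some analogs to 2 h (CYP11A1) or 3 h (CYP27A1). Products extracted with dichloromethane and resolved by reverse-phase HPLC. Read-outs are % substrate conversion and number of products.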

human CYP27A1 = target: T2, human CYP27A1 (Homo sapiens, UniProt Q02318); test: Metabolism by purified recombinant CYP27A1 in reconstituted system; type: in vitro ADME; settings: 50 μM substrate in 0.45% cyclodextrin, 1 μM human CYP27A1, 1 h incubation
T2 sequence (Q02318 34-531): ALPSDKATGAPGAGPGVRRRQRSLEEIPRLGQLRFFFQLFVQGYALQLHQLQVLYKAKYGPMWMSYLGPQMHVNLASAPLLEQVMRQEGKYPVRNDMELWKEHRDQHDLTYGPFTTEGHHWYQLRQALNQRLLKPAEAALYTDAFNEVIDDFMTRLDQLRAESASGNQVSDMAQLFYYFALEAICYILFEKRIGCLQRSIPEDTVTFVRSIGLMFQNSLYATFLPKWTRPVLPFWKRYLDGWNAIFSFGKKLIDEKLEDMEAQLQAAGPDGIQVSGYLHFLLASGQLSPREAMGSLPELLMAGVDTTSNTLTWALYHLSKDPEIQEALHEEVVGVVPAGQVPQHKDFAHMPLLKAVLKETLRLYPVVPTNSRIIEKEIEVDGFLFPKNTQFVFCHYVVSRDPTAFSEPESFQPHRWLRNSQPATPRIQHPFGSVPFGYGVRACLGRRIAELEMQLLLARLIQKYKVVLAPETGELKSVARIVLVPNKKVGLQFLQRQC
Summary of the method: as §2

rat CYP24A1 = target: T3, rat CYP24A1 (Rattus norvegicus, UniProt Q09128); test: Metabolism by purified recombinant CYP24A1 in reconstituted system; type: in vitro ADME; settings: phospholipid vesicles, 0.025 mol secosteroid/mol phospholipid, 1 μM rat CYP24A1, 1 h
T3 sequence (Q09128 36-514): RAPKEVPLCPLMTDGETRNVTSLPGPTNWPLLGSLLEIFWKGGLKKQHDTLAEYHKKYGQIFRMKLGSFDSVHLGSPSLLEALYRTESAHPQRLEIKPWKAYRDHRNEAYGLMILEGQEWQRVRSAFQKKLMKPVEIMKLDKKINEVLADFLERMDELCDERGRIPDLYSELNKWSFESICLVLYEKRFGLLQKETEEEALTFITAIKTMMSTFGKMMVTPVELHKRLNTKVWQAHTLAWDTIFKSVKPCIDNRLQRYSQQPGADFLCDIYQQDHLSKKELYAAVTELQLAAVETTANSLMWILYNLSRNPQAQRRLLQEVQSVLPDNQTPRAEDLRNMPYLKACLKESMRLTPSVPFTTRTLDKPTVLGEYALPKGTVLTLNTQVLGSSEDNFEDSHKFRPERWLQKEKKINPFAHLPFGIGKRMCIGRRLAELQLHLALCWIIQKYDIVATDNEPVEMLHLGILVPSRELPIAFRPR
Summary of the method: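 Reconstituted system: purified recombinant rat CYP24A1 (1 μM), adrenodoxin (15 μM) and adrenodoxin reductase (4 μM). Test compound incorporated into phospholipid vesicles at 0.025 mol secosteroid/mol phospholipid. Incubated 1 h. Products extracted with dichloromethane and resolved by reverse-phase HPLC. Result expressed as percentage conversion of substrate to products and number of products.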

rats = settings: 3 μg/kg for seven consecutive days; cited from earlier work
mice = settings: up to 30 μg/kg for three weeks; cited from earlier work
[7] = 60 μg/kg i.p. once daily for three weeks

For C=C1/C(=C\C=C2/CCC[C@]3(C)[C@@H]([C@H](C)CCCC(C)(C)O)CC[C@@H]23)C[C@@H](O)C[C@@H]1O [1,25(OH)2D3, 1,25-dihydroxy vitamin D3, reference compound], the “dose reported to generate hypercalcemia” value (mice or rats; mice (ref 37) or rats (ref 20)) is listed as at least 1 µg/kg, the body weight (male C57/BL6 mice; 2 μg/kg i.p. once daily for three weeks) is listed as 21 ± 1 g and the serum calcium (male C57/BL6 mice; 2 μg/kg i.p. once daily for three weeks, positive control) is listed as 14.6 ± 0.48 mg/dL.
For C=C1CC[C@H](O)C/C1=C/C=C1\CCC[C@@]2(C)[C@H]1CC[C@@H]2[C@@](C)(O)CCCC(C)C [20S(OH)D3, 20S-hydroxyvitamin D3], the “half-life in liver microsomes, Rat” value [1] was 43 ± 1 min, the “half-life in liver microsomes, Human” value [2] was 60 ± 4 min and the “half-life in liver microsomes, Monkey” value [3] was 37 ± 1 min. For the same compound, the “half-life in liver microsomes, Dog” value [4] was 47 ± 1 min, the “half-life in liver microsomes, Mouse” value [5] was 42 ± 2 min and the “half-life in liver microsomes, average of five different species” value [6] was 50 min. For the same compound, the “CYP11A1 % conversion of substrate to products” value (human CYP11A1) was 21%, the “CYP11A1 No. of different products (at least 2% of total secosteroids)” value (human CYP11A1) was 3 and the “CYP27A1 No. of different products (at least 2% of total secosteroids)” value (human CYP27A1) was 3. For the same compound, the “CYP24A1 No. of different products (at least 2% of total secosteroids)” value (rat CYP24A1) was 3, the “effect on systemic calcium levels” value (rats) was “no effect on systemic calcium levels” and the “effect on systemic calcium levels” value (mice) was “no effect on systemic calcium levels”. The body weight (male C57/BL6 mice; [7]) was 25 ± 1 g, the serum calcium (male C57/BL6 mice; [7]) was 8.8 ± 0.66 mg/dL and the calcification in organs (male C57/BL6 mice) was “Calcification was not present”. The “histopathological analysis of the major organs (liver, heart, kidney)” value (male C57/BL6 mice) was “six out of the seven mice treated with 20S(OH)D3 show unremarkable histology”, the “toxicity in vivo (clinical pathology chemistry profile, complete blood count)” value (male C57/BL6 mice) was “did not show toxicity” and the “highest possible dose that does not cause noticeable cytotoxic effects” value (male C57/BL6 mice; i.p. once daily for three weeks, stated as probable) was 60 µg/kg.
In the case of C=C1CC[C@H](O)C/C1=C/C=C1\CCC[C@@]2(C)C1CC[C@@H]2[C@@](C)(O)CCCC(C)C (stereo partly drawn) [20R(OH)D3, 20R-hydroxyvitamin D3], the “half-life in liver microsomes, Rat” value [1] is reported as 19 ± 3 min, the “half-life in liver microsomes, Human” value [2] is reported as 34 ± 2 min and the “half-life in liver microsomes, Monkey” value [3] is reported as 15 ± 1 min. For the same compound, the “half-life in liver microsomes, Dog” value [4] was 21 ± 2 min, the “half-life in liver microsomes, Mouse” value [5] was 25 ± 1 min and the “half-life in liver microsomes, average of five different species” value [6] was 30 min. For the same compound, the “CYP27A1 % conversion of substrate to products” value (human CYP27A1) was 90%, the “CYP27A1 No. of different products (at least 2% of total secosteroids)” value (human CYP27A1) was 3 and the “CYP24A1 No. of different products (at least 2% of total secosteroids)” value (rat CYP24A1) was 4. For the same compound, the body weight (male C57/BL6 mice; [7]) was 25 ± 1 g, the serum calcium (male C57/BL6 mice; [7]) was 8.6 ± 0.77 mg/dL and the calcification in organs (male C57/BL6 mice) was “Calcification was not present”. The “histopathological analysis of the major organs (liver, heart, kidney)” value (male C57/BL6 mice) was “unremarkable histology” and the “toxicity in vivo (clinical pathology chemistry profile, complete blood count)” value (male C57/BL6 mice) was “did not show toxicity”.
In the case of C=C1CC[C@H](O)C/C1=C/C=C1\CCC[C@]2(C)[C@@H]([C@H](C)CCCC(C)(C)O)CC[C@@H]12 [25(OH)D3, 25-hydroxyD3], the “dose reported to generate hypercalcemia” value (mice or rats; in vivo) is listed as at least 1 µg/kg.
